Legend:
Type in all cases: protein-complex assay
[1] = biological target: T1, Integrin alpha-IIb/beta-3 (Homo sapiens, UniProt P05106+P08514); test: Binding affinity for soluble GPIIb/IIIa captured on fibrinogen coated microtiter plate
In short: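 Solid-phase ELISA measuring binding of soluble GPIIbIIIa to fibrinogen coated on a microtiter plate. Values are the average of at least 3 determinations.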

[2] = biological target: T1, Integrin alpha-IIb/beta-3; test: Binding affinity for soluble GPIIb/IIIa captured on fibrinogen coated microtiter plate; 3:1 mixture enriched in the faster eluting diastereoisomer
In short: (§1)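 Solid-phase ELISA measuring binding of soluble GPIIbIIIa to plate-coated fibrinogen. Tested as a diastereoisomer-enriched mixture, single determination (n = 1).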

[3] = biological target: T1, Integrin alpha-IIb/beta-3; test: Binding affinity for soluble GPIIb/IIIa captured on fibrinogen coated microtiter plate; 1:3 mixture enriched in the slower eluting diastereoisomer; in short: as §1

T1 sequence (P05106 27-788 limits assumed): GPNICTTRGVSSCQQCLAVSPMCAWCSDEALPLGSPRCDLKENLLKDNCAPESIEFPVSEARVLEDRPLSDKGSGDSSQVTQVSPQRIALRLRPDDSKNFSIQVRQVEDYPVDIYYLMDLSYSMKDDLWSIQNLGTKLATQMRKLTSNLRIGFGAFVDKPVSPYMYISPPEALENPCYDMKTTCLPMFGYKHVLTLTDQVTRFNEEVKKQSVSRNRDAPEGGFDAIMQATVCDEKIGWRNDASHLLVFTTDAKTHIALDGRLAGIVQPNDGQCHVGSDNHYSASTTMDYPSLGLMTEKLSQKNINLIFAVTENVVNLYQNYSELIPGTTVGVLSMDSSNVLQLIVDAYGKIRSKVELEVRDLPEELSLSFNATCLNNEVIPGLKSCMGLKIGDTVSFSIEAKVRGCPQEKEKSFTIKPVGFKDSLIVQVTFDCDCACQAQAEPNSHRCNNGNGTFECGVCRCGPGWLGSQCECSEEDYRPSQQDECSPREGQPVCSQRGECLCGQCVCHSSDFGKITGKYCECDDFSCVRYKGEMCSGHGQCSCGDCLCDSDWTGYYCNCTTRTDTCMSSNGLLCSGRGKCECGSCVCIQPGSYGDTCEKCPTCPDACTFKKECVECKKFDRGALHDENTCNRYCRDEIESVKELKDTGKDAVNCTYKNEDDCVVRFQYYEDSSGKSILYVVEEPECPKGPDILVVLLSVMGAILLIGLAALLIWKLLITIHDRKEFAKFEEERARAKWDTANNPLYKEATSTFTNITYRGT
T1 sequence (P08514 32-887 limits assumed): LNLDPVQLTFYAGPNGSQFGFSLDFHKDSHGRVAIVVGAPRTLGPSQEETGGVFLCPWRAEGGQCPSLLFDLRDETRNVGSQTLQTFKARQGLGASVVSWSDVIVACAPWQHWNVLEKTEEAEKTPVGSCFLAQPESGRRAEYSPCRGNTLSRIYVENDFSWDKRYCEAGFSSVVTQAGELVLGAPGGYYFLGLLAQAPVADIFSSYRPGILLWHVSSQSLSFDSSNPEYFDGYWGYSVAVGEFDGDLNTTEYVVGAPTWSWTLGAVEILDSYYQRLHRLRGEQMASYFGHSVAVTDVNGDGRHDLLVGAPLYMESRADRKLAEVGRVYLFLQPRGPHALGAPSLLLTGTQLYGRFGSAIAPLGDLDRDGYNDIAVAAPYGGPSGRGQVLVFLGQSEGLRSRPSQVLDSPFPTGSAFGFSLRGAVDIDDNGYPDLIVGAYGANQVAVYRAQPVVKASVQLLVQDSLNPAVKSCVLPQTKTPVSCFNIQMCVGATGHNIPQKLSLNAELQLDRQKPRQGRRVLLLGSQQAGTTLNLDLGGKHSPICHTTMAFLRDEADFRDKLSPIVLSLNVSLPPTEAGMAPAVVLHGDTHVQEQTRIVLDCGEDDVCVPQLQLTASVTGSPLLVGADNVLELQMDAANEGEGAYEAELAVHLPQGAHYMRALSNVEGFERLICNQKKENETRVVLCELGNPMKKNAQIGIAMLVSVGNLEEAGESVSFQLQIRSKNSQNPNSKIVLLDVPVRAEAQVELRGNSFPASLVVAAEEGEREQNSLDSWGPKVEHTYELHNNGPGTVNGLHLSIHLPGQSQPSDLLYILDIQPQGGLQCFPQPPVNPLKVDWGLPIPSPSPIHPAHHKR
T1 sequence (P08514 891-1039 limits assumed): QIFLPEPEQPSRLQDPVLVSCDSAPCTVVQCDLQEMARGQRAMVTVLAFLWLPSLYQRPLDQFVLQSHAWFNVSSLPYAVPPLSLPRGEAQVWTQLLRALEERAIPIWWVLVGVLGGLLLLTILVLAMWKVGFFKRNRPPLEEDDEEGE

IC50 [1] | IC50 [2] | IC50 [3] | SMILES
18 nM |  |  | C[C@H](CC(=O)O)N1CC(=O)N(C(C)(C)C)c2c(Cl)cc(C#Cc3ccc(C(=N)N)cc3)cc2C1=O (stereo in doubt; 11)
5 nM |  |  | C[C@@H](CC(=O)O)N1CC(=O)N(C)c2ccc(C#Cc3ccc(C(=N)N)cc3)cc2C1=O
2 nM |  |  | C[C@@H](CC(=O)O)N1CC(=O)N(C(C)(C)C)c2c(Cl)cc(C#Cc3ccc(C(=N)N)cc3)cc2C1=O (stereo in doubt; 9)
7 nM |  |  | C[C@@H](CC(=O)O)N1CC(=O)N(C)c2c(Cl)cc(C#Cc3ccc(C(=N)N)cc3)cc2C1=O
65 nM |  |  | C[C@H](CC(=O)O)N1CC(=O)N(C(C)(C)C)c2c(Cl)cc(C#Cc3ccc(C(=N)N)cc3)cc2C1=O (stereo in doubt; 12)
 | 3 nM | 12 nM | C[C@@H](CC(=O)O)N1CC(=O)N(C(C)(C)C)c2ccc(C#Cc3ccc(C(=N)N)cc3)cc2C1=O
60 nM |  |  | C[C@H](CC(=O)O)N1CC(=O)N(C)c2ccc(C#Cc3ccc(C(=N)N)cc3)cc2C1=O
140 nM |  |  | C[C@@H](CC(=O)O)N1CC(=O)N(C(C)(C)C)c2c(Cl)cc(C#Cc3ccc(C(=N)N)cc3)cc2C1=O (stereo in doubt; 10)
11 nM |  |  | CN1C(=O)CN(CCC(=O)O)C(=O)c2cc(C#Cc3ccc(C(=N)N)cc3)ccc21

From ChEMBL document CHEMBL1129954, “From peptide to non-peptide. 3. Atropisomeric GPIIbIIIa antagonists containing the 3,4-dihydro-1H-1,4-benzodiazepine-2,5-dione nucleus” (J Med Chem, 1997)
